Data published in ChEMBL document CHEMBL4613282, “Novel N-Substituted Benzomorphan-Based Compounds: From MOR-Agonist/DOR-Antagonist to Biased/Unbiased MOR Agonists” (ACS Med Chem Lett, 2020).
Activity calls are given as the source filed them. The calls are words filed in the database; no cut-off is given here.

What was measured:
[1] = target: Kappa-type opioid receptor (Cavia porcellus, UniProt P41144); assay: Displacement of [3H]-U69,593 from KOR in guinea pig brain membranes incubated for 30 mins by liquid scintillation counting; assay type: cell membranes, Membrane
Method in brief: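 KOR binding measured as [3H]U69,593 displacement. Ki as mean ± SEM of three separate experiments, each run in duplicate.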

Mu-type opioid receptor = Mu-type opioid receptor (Rattus norvegicus, UniProt P33535); assay: Displacement of [3H]-DAMGO from MOR in rat brain membranes incubated for 45 mins by liquid scintillation counting; assay type: cell membranes, Membrane
Method in brief: (§1)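 Ki as mean ± SEM of three separate experiments, each run in duplicate.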

[2] = target: Delta-type opioid receptor (Rattus norvegicus, UniProt P33533); assay: Displacement of [3H]DPDPE from DOR in rat brain membranes incubated for 45 mins by liquid scintillation counting; assay type: cell membranes, Membrane; method in brief: as §1
[3] = Toxicity in PGE2-induced CD1 mouse model of thermal hyperalgesia assessed as effect on gastrointestinal transit at 4 mg/kg, sc dosed 30 mins before charcoal suspension administration and measured after 30 mins (reference value: 30 cm); assay type: organism-based; conditions: in vivo, 0.5 h
Method in brief: (§2)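 Run straight after the PGE2 hyperalgesia test, i.e. 30 min after s.c. dosing. Mice received 0.5% charcoal suspension intragastrically. Distance travelled by charcoal along the small intestine measured 30 min after ingestion. Mean ± SEM of 6–7 mice; one-way ANOVA with Bonferroni test versus the saline group.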

[4] = target: Mu-type opioid receptor (Homo sapiens) (UniProt P35372); assay: Agonist activity at EE-tagged MOR (unknown origin) expressed in human HEK293 cells assessed as increase in ERK1/2 phosphorylation at 1 uM after 5 mins by Western blot analysis; assay type: cell-based
Method in brief: (§3)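 Serum-starved HEK293 cells stably expressing MOR exposed to 1 μM compound for 5, 10 or 15 min. Lysates run on 10% SDS-PAGE and immunoblotted for phospho-ERK1,2, with α-tubulin reprobe as loading check. […] Three independent experiments.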

[5] = target: Mu-type opioid receptor (Homo sapiens) (UniProt P35372); assay: Agonist activity at EE-tagged MOR (unknown origin) expressed in human HEK293 cells assessed as increase in ERK1/2 phosphorylation at 1 uM after 15 mins by Western blot analysis; assay type: cell-based; method in brief: as §3
[6] = target: Mu-type opioid receptor (Homo sapiens) (UniProt P35372); assay: Agonist activity at EE-tagged MOR (unknown origin) expressed in human HEK293 cells assessed as inhibition of forskolin-induced cAMP accumulation at 10 uM after 30 mins by GloSensor cAMP assay; assay type: functional, cell-based
Method in brief: (§4)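 HEK293 cells stably expressing MOR, stimulated with 50 μM forskolin in the presence of a range of compound concentrations, up to 10–5 M. Read-out is cAMP accumulation as % of maximum. Triplicate determinations in three independent experiments, mean ± SEM.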

Mus musculus [7] = assay: Antihyperalgesic activity in sc dosed PGE2-induced CD1 mouse model of thermal hyperalgesia at 8 to 16 mg/kg, sc pretreated for 20 mins before PGE2 stimulation and measured after 10 mins by radiant heat […] method; assay type: functional, organism-based
[8] = Toxicity in PGE2-induced CD1 mouse model of thermal hyperalgesia assessed as effect on gastrointestinal transit at 8 to 16 mg/kg, sc dosed 30 mins before charcoal suspension administration and measured after 30 mins (reference value: 30 cm); assay type: organism-based; conditions: in vivo, 0.5 h; method in brief: as §2
Mus musculus [9] = assay: Antihyperalgesic activity in sc dosed PGE2-induced CD1 mouse model of thermal hyperalgesia assessed as increase in paw withdrawl latency pretreated with compound for 20 mins before PGE2 stimulation for 10 mins by radiant heat […] method; assay type: functional, organism-based
Method in brief: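 Mice given compound or solvent s.c. 20 min before intraplantar PGE2 or saline. Hindpaw withdrawal latency to radiant heat measured in the injected paw 10 min after the i.pl. injection. Test compounds dosed 8–16 mg/kg; morphine 1–3 mg/kg and LP1 1–4 mg/kg as comparators. One-way ANOVA with Bonferroni test.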

Mus musculus [10] = assay: Antinociceptive activity in Swiss […] mouse assessed as effect on tail flick latency at 2.5 to 7.5 mg/kg, ip after 90 mins by radiant heat tail-flick method; assay type: functional, organism-based
Method in brief: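 Mouse tail-flick test after 2.5–7.5 mg/kg i.p.; saline-treated group as control. Tail-flick latency (s) followed over 90 min. Mean ± SEM from 6–8 mice.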

[11] = target: Mu-type opioid receptor (Homo sapiens) (UniProt P35372); assay: Biased agonist activity at EE-tagged MOR (unknown origin) expressed in human HEK293 cells assessed as increase in ERK1/2 phosphorylation levels at 1 uM after 15 mins by Western blot analysis; assay type: cell-based; method in brief: as §3
[12] = target: Mu-type opioid receptor (Homo sapiens) (UniProt P35372); assay: Agonist activity at EE-tagged MOR (unknown origin) expressed in human HEK293 cells assessed as inhibition of forskolin-induced cAMP accumulation at 10 uM after 30 mins by GloSensor cAMP assay relative to control; assay type: functional, cell-based; method in brief: as §4

Chain of Kappa-type opioid receptor (P41144 whole entry): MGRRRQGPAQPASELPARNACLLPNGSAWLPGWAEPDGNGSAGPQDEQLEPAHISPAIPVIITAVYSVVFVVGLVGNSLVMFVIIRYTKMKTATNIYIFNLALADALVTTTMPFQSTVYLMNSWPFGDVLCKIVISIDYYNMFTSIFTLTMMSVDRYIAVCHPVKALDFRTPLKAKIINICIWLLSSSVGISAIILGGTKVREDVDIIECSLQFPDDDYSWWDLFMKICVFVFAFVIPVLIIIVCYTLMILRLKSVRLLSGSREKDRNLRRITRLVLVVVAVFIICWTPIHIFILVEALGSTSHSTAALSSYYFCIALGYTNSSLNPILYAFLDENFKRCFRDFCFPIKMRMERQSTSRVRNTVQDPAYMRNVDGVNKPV
Chain of Delta-type opioid receptor (P33533 whole entry): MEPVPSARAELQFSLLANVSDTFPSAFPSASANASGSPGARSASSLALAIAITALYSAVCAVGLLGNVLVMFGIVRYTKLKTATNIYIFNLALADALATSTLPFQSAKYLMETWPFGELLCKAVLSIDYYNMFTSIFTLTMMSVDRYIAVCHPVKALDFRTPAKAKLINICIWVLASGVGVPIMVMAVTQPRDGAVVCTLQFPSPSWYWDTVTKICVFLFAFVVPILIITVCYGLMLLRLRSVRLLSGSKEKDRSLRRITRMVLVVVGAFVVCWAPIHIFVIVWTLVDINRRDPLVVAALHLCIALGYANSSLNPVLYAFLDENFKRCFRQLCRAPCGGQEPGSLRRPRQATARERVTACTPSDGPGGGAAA
Chain of Mu-type opioid receptor (P33535 whole entry): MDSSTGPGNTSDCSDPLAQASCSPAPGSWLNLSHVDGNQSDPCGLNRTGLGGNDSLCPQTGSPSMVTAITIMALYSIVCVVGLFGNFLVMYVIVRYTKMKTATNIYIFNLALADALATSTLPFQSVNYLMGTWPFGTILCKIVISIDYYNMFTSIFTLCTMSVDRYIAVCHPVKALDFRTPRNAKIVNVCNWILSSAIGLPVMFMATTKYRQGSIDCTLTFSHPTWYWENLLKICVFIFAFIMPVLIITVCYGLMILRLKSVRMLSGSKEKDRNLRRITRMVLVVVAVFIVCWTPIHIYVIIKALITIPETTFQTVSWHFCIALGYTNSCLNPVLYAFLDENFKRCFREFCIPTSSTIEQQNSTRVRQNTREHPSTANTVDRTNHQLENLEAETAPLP
Chain of Mu-type opioid receptor (Homo sapiens) (P35372 whole entry): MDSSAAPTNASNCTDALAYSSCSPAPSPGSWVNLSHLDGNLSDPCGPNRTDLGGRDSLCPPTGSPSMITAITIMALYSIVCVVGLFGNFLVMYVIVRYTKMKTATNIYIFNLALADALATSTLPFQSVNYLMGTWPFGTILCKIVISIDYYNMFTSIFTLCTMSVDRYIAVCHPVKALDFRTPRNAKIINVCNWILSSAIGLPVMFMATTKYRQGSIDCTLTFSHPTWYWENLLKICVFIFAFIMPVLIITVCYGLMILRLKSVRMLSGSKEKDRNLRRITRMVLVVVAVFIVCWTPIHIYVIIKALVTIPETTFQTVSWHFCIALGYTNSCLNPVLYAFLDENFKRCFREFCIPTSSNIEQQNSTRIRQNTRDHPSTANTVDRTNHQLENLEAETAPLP

Structure (SMILES) | Ki [1] | Ki (Mu-type opioid receptor) | Ki [2] | also measured
Cc1cc(C)c(N(Cc2ccccc2)C(=O)CCN2CC[C@@]3(C)c4cc(O)ccc4C[C@@H]2[C@@H]3C)c(C)c1 | 444 nM | 504 nM | > 5000 nM | –
C[C@H]1[C@H]2Cc3ccc(O)cc3[C@]1(C)CCN2CCC(=O)N(Cc1ccccc1)c1ccccc1 | > 5000 nM | 606 nM | > 5000 nM | –
Cc1ccc(NCCN2CC[C@@]3(C)c4cc(O)ccc4C[C@@H]2[C@@H]3C)c(C)c1 | > 1000 nM | 129 nM | > 5000 nM | –
CCc1cccc(C)c1N(Cc1ccccc1)C(=O)CCN1CC[C@@]2(C)c3cc(O)ccc3C[C@@H]1[C@@H]2C | 151 nM | 1540 nM | > 5000 nM | –
Cc1cccc(C)c1N(Cc1ccccc1)C(=O)CCN1CC[C@@]2(C)c3cc(O)ccc3C[C@@H]1[C@@H]2C | > 3000 nM | 400 nM | > 5000 nM | –
C[C@H]1[C@H]2Cc3ccc(O)cc3[C@]1(C)CCN2CCC(=O)Nc1ccccc1 | – | – | – | Activity [3]: Toxic; Activity [4]: Active; Activity [5]: inactive
Oc1ccc2c3c1O[C@H]1c4[nH]c5ccccc5c4C[C@@]4(O)[C@@H](C2)N(CC2CC2)CC[C@]314 [NALTRINDOLE] | – | – | 0.83 nM | –
Cc1ccc(NC(=O)CCN2CC[C@@]3(C)c4cc(O)ccc4C[C@@H]2[C@@H]3C)c(C)c1 | 340 nM | 20.8 nM | 474 nM | inhibition [6]: inactive; Activity (Mus musculus [7]): inactive; Activity [4]: Active; Activity [5]: inactive; Activity [8]: 30 cm
CN1CC[C@]23c4c5ccc(O)c4O[C@H]2[C@@H](O)C=C[C@H]3[C@H]1C5 | – | – | – | Activity (Mus musculus [9]): Dose-dependent effect
C[C@H]1[C@H]2Cc3ccc(O)cc3[C@]1(C)CCN2CCN(Cc1ccccc1)c1ccccc1 | > 3000 nM | 244 nM | > 1000 nM | –
Cc1ccc(N(Cc2ccccc2)C(=O)CCN2CC[C@@]3(C)c4cc(O)ccc4C[C@@H]2[C@@H]3C)c(C)c1 | > 2000 nM | 165 nM | > 5000 nM | –
Cc1ccc(C)c(NCCN2CC[C@@]3(C)c4cc(O)ccc4C[C@@H]2[C@@H]3C)c1 | > 2000 nM | 182 nM | > 5000 nM | –
Cc1cccc(C)c1NC(=O)CCN1CC[C@@]2(C)c3cc(O)ccc3C[C@@H]1[C@@H]2C | 252 nM | 7.4 nM | 277 nM | inhibition [6]: inactive; Activity (Mus musculus [7]): inactive; Activity [4]: Active; Activity (Mus musculus [10]): inactive; Activity [5]: inactive; Activity [8]: 30 cm
Cc1ccc(C)c(NC(=O)CCN2CC[C@@]3(C)c4cc(O)ccc4C[C@@H]2[C@@H]3C)c1 | 480 nM | 7.9 nM | 478 nM | Activity [11]: Active; inhibition [12]: 50%; Activity (Mus musculus [7]): inactive; Activity (Mus musculus [10]): inactive; Activity [8]: 30 cm
CCc1cccc(C)c1NC(=O)CCN1CC[C@@]2(C)c3cc(O)ccc3C[C@@H]1[C@@H]2C | 320 nM | 14.9 nM | 198 nM | inhibition [6]: inactive; Activity (Mus musculus [7]): inactive; Activity [4]: Active; Activity [5]: inactive; Activity [8]: 30 cm
Cc1cc(C)c(NC(=O)CCN2CC[C@@]3(C)c4cc(O)ccc4C[C@@H]2[C@@H]3C)c(C)c1 | 313 nM | 43.7 nM | > 2000 nM | inhibition [6]: inactive
